Experimental data gathered from unrelated publications.
Target: Vascular endothelial growth factor receptor 2 (KDR, Homo sapiens, UniProt P35968)

| SMILES | test | setting | remaining binding [%] |
| --- | --- | --- | --- |
| Cc1cnn2ncc(-c3ccnc(N(C)C)n3)c2c1 | binding | 1 µM | 96 |
| O=C(NCCCN1CCOCC1)c1ccc(Nc2ncc(Cl)c(-c3ccc(Cl)s3)n2)cc1 | binding, competition with immobilised ligand | 1 µM | 13 |
| O=C(Nc1cnc(Oc2ccc(F)cc2)nc1)N1CCc2ncccc2[C@@H]1c1ccc(F)cc1 | cell-free assay, competition with immobilised ligand | 1 µM | 88 |
| CN(CCCC(F)(F)F)c1nccc(-c2cnn3ncccc23)n1 | binding | 1 µM | 100 |
| c1cncc(-c2cccc(Nc3nccc(NC4CCCCC4)n3)c2)c1 | binding, competition with immobilised ligand | 10 µM | 69 |
| COCCOc1nc(-c2ccc(Cl)nc2)nc2c1CN(C(=O)c1ncn3ccccc13)CC2 | cell-free assay, competition with immobilised ligand | 0.1 µM | 100 |
| O=C(c1ccc(Nc2nccc(-c3cc4ccccc4s3)n2)cc1)N1CCC(N2CCCC2)CC1 | binding, competition with immobilised ligand | 1 µM | 47 |
| N#Cc1ccccc1CSc1nnc2c(n1)[nH]c1ccccc12 | binding, competition with immobilised ligand | 10 µM | 95 |
| O=C(NCCCC1CCCCC1)c1ccc(CNC(=O)c2cnn(-c3ccccc3)c2C(F)(F)F)cc1 | cell-free assay, competition with immobilised ligand | 0.1 µM | 97 |
| O=C(c1ccc(Nc2ncc(Cl)c(-c3ccc(Cl)s3)n2)cc1)N1CCC(N2CCCC2)CC1 | binding, competition with immobilised ligand | 1 µM | 2.2 |
| FC(F)(F)Oc1cccc(-c2cnc3ccc(-c4ccncc4)nn23)c1 | cell-free assay, competition with immobilised ligand | 5 µM | 18 |
| C[C@@H]1CN(c2ccc3ncc(-c4ccc5[nH]nc(C6CC6)c5c4)n3n2)C[C@H](C)O1 | binding, competition with immobilised ligand | 50 nM | 86 |
| N#CC1(c2ccccn2)CCN(Cc2cc(C(=O)N3CCCC3)c(=O)n3ccccc23)CC1 | cell-free assay, competition with immobilised ligand | 1 µM | 92 |
| CNC(=O)[C@@H]1CC[C@@H](n2c(-c3ccc4cnccc4c3)nc3ccc(C(=O)NCc4cccc(C(N)=O)c4)cc32)C1 | binding, competition with immobilised ligand | 1 µM | 69 |
| O=C(NCc1ncc(C(F)(F)F)cc1Cl)c1ccc2c(c1)C1(CCS(=O)(=O)CC1)[C@H](C1CC1)N2S(=O)(=O)c1ccc(F)cc1 | cell-free assay, competition with immobilised ligand | 1 µM | 83 |
| Nc1ncc2c(n1)-c1c([nH]c3ccc(C#CC4CC4)cc13)CCCC2 | binding, competition with immobilised ligand | 1 µM | 90 |
| C[C@@H]1CCN(c2nccc(-c3cnn4ncccc34)n2)C1 | binding | 1 µM | 87 |
| CCCOc1ccc([C@@H]2[C@@H](C(=O)O)[C@H](c3ccc4c(c3)OCO4)CN2CC(=O)Nc2c(CC)cccc2CC)cc1 | cell-free assay, competition with immobilised ligand | 1 µM | 72 |
| O=C(Nc1c[nH]nc1C(=O)NC1CCNCC1)c1cc(F)cc(F)c1 | binding, competition with immobilised ligand | 1 µM | 93 |
| CN(C)c1ncc(F)c(-c2cnn3ncccc23)n1 | binding | 1 µM | 75 |
| CC(=O)C1=C(C)N(c2cccc(C(F)(F)F)c2)C(=O)N[C@@H]1c1ccc(C#N)nc1 | cell-free assay, competition with immobilised ligand | 1 µM | 84 |
| N[C@H]1CCN(c2nccc(-c3cnn4ncccc34)n2)C1 | binding | 1 µM | 100 |
| COc1cnc(Nc2cccc(S(N)(=O)=O)c2)nc1N1CCN(c2ccccc2)CC1 | binding, competition with immobilised ligand | 1 µM | 83 |
| COc1ccc2c(O[C@@H]3C[C@H]4C(=O)N[C@]5(C(=O)O)CC5/C=C\CCCCC[C@H](NC(=O)OC5CCCC5)C(=O)N4C3)cc(-c3csc(NC(=O)C(C)C)n3)nc2c1C (stereo partly shown) | cell-free assay, competition with immobilised ligand | 1 µM | 83 |
| F[C@@H]1CCN(c2nccc(-c3cnn4ncccc34)n2)C1 | binding | 1 µM | 100 |
